{
  "source": "paper PMC8521395",
  "about": "(Journal of Antimicrobial Chemotherapy, 2021)",
  "assay_type_in_all_cases": "cell-based, Escherichia coli",
  "key": {"E. coli": {"system": "E. coli", "experiment": "MIC of chloramphenicol and nalidixic acid in AB medium", "settings": "printed as the concentration equal to 10×MIC"}, "WT E. coli cells": {"system": "WT E. coli cells", "experiment": "Macromolecular synthesis", "settings": "nalidixic acid 40 mg/L (10×MIC), AB medium without casamino acids, single experiment"}, "[1]": {"system": "WT carrying pCC:nrdAByfaE", "experiment": "Time-kill assay, WT carrying pCC:nrdAByfaE", "settings": "50 μM HU, 5 h, MHB-I"}, "Strain SMR14350": {"system": "Strain SMR14350", "experiment": "In vivo double-stranded DNA break visualization", "settings": "ciprofloxacin 0.0125 mg/L, 4 h, AB medium, mean±SD of three determinations", "method_in_brief": "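E. coli Gam-GFP reporter strain SMR14350 grown exponentially at 37°C in AB minimal medium (10 mg/L thiamine, 0.2% glucose, 0.5% casamino acids), diluted to OD450 0.05. PNA-peptide test compound (8 μM) or ciprofloxacin (0.0125 mg/L) added with anhydrotetracycline (10 mg/L) to induce Gam-GFP, for 4 h. Foci scored by fluorescence microscopy in three independent experiments (2553–3860 cells per condition).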"}, "NrdA protein": {"system": "NrdA protein", "experiment": "Western-blot analysis of NrdA protein level", "settings": "8 μM PNA-peptide, 3 h, AB medium, WT cells, band intensity relative to WT"}, "MG1655": {"system": "MG1655", "experiment": "MIC determination by broth microdilution", "settings": "MG1655, non-cation-adjusted Mueller-Hinton broth (MHB-I), low-binding plastic, 37°C, 18 h, turbidity OD595"}},
  "data": [
    {"compound": "O=C(N[C@H](CO)[C@H](O)c1ccc([N+](=O)[O-])cc1)C(Cl)Cl", "note": "[chloramphenicol]", "values": [
      {"measurement": "10×MIC", "setting": "E. coli", "result": 80, "unit": "µg/mL"}
    ]},
    {"compound": "CCn1cc(C(=O)O)c(=O)c2ccc(C)nc21", "note": "[nalidixic acid]", "values": [
      {"measurement": "DNA synthesis (DNA replication)", "setting": "WT E. coli cells", "result": "faster cessation of DNA replication"},
      {"measurement": "10×MIC", "setting": "E. coli", "result": 40, "unit": "µg/mL"}
    ]},
    {"compound": "NC(=O)NO", "note": "[HU, hydroxyurea]", "values": [
      {"measurement": "reduction in cfu/mL, HU alone", "setting": "[1]", "result": "< 1", "unit": "log"}
    ]},
    {"compound": "O=C(O)c1cn(C2CC2)c2cc(N3CCNCC3)c(F)cc2c1=O", "note": "[ciprofloxacin]", "values": [
      {"measurement": "percentage of cells with Gam-GFP foci", "setting": "Strain SMR14350", "result": "51.9 ± 6.9", "unit": "%"}
    ]},
    {"compound": "H-(KFF)3K-eg1-ATTGAT TGC G -NH2 [PNA5866]", "values": [
      {"measurement": "decrease of cellular NrdA protein level", "setting": "NrdA protein", "result": "did not inhibit NrdA protein levels"},
      {"measurement": "MIC", "setting": "MG1655", "result": 16, "unit": "µM"}
    ]}
  ]
}
